How the values were obtained:
[1] = system: KB; assay: Antiproliferative activity against human KB cells after 72 hrs by SRB assay; type: functional, cell-based
Outline: (§1)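 Cells grown in RPMI-1640 with 2 mM L-glutamine, 25 mM HEPES, 10% FBS, penicillin/streptomycin and amphotericin B. KB-VIN maintained with 100 nM vincristine. Freshly trypsinized cells seeded at 4000–7500 per well, depending on doubling time, together with compounds for 72 h. Fixed in 10% TCA, stained with 0.04% SRB, dye solubilized in 10 mM Tris base, absorbance read at 515 nm.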

[2] = Antiproliferative activity against human KBVIN cells after 72 hrs by SRB assay; type: functional, cell-based; outline: as §1
[3] = system: MDA-MB-231; assay: Antiproliferative activity against human MDA-MB-231 cells after 72 hrs by SRB assay; type: functional, cell-based; outline: as §1
[4] = system: A549; assay: Antiproliferative activity against human A549 cells after 72 hrs by SRB assay; type: functional, cell-based
[5] = system: A549; assay: Cell cycle arrest in human A549 cells assessed as accumulation after 24 hrs by propidium iodide staining based flow cytometry; type: functional
Outline: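 A549 cells seeded at 75 000 per well 24 h before dosing, then treated 24 h at 1× or 3× the IC50 concentration. DMSO and 20 nM combretastatin A-4 served as controls. Floating plus trypsinized cells pooled, fixed in 70% EtOH overnight at –20 °C, stained with propidium iodide 30 min at 37 °C. DNA content analysed by flow cytometry for G2/M population.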

Row | SMILES | IC50 ([1]; Homo sapiens, KB, 72 h) | IC50 ([2]; Homo sapiens, KBVIN, 72 h) | IC50 ([3]; Homo sapiens, MDA-MB-231, 72 h) | IC50 ([4]; Homo sapiens, A549, 72 h) | IC50 ([1]; kb) | IC50 [2] | IC50 ([3]; mda-mb-231) | IC50 ([4]; a549) | Activity [5]
1 | COc1cc(/C=C2\C(=O)OCC2Cc2ccc3c(c2)OCO3)cc(OC)c1O (stereo not given) | 11.5 µM | 6.78 µM | > 40 µM | 6.17 µM | – | – | – | – | –
2 | COc1cc(/C=C2\C(=O)OC\C2=C\c2ccc3c(c2)OCO3)cc(OC)c1O | > 40 µM | > 40 µM | > 40 µM | > 40 µM | – | – | – | – | –
3 | COc1cc(/C=C2\C(=O)OCC2Cc2ccc3c(c2)OCO3)cc(OC)c1OC(=O)[C@@H](N)Cc1ccccc1 (stereo not given in full) | 9.2 µM | 7.59 µM | 9.73 µM | 5.97 µM | – | – | – | – | –
4 | COc1cc(/C=C2\C(=O)OC\C2=C\c2ccc3c(c2)OCO3)cc(OC)c1OC(=O)[C@@H](N)Cc1ccccc1 | > 40 µM | > 40 µM | > 40 µM | > 40 µM | – | – | – | – | –
5 | COc1cc(/C=C2\C(=O)OCC2Cc2ccc3c(c2)OCO3)cc(O)c1OC (stereo not given) | 5.18 µM | 4.84 µM | 8.55 µM | 4.32 µM | – | – | – | – | –
6 | COc1cc(/C=C2\C(=O)OCC2Cc2ccc3c(c2)OCO3)cc(OC)c1OC(=O)CN(C)C (stereo not given) [listing 1 of 2 here] | – | – | – | – | 8.71 µM | 7.06 µM | 9.37 µM | 5.93 µM | –
7 | Cc1cc(/C=C2\C(=O)OC\C2=C\c2ccc3c(c2)OCO3)ccc1F | > 40 µM | > 40 µM | > 40 µM | > 40 µM | – | – | – | – | –
8 | COc1cc(/C=C2\C(=O)OC\C2=C\c2ccc3c(c2)OCO3)cc(OC(=O)CN(C)C)c1OC | > 40 µM | > 40 µM | > 40 µM | > 40 µM | – | – | – | – | –
9 | COc1cc(/C=C2\C(=O)OCC2Cc2ccc3c(c2)OCO3)cc(OC(=O)CN(C)C)c1OC (stereo not given) [listing 1 of 3 here] | – | – | – | 5.02 µM | 5.53 µM | 5.34 µM | 8.91 µM | – | –
10 | COc1cc(/C=C2\C(=O)OCC2Cc2ccc3c(c2)OCO3)cc(OC(=O)[C@@H](N)Cc2ccccc2)c1OC (stereo not given in full) | 5.4 µM | 4.95 µM | 8.8 µM | 4.8 µM | – | – | – | – | –
11 | COc1cc(/C=C2\C(=O)OC\C2=C\c2ccc3c(c2)OCO3)cc(OC)c1OC | 34 µM | 28.3 µM | > 40 µM | 35.2 µM | – | – | – | – | –
12 | COc1cc(/C=C2\C(=O)OCC2Cc2ccc3c(c2)OCO3)cc(OC)c1OC (racemic) | 9.9 µM | 5.51 µM | 5.88 µM | 5.5 µM | – | – | – | – | Dose-dependent effect
13 | COc1cc(/C=C2\C(=O)OCC2Cc2ccc3c(c2)OCO3)cc(OC(=O)CN(C)C)c1OC (stereo not given) [listing 2 of 3 here] | – | – | – | – | – | – | – | – | Dose-dependent effect
14 | COc1cc(/C=C2\C(=O)OCC2Cc2ccc3c(c2)OCO3)cc(OC(=O)CN(C)C)c1OC (stereo not given) [listing 3 of 3 here] | 4.98 µM | 4.51 µM | 9.04 µM | – | – | – | – | 3.32 µM | –
15 | COc1cc(/C=C2\C(=O)OCC2Cc2ccc3c(c2)OCO3)cc(OC)c1OC(=O)CN(C)C (stereo not given) [listing 2 of 2 here] | – | – | – | 6.15 µM | 18.1 µM | 17.6 µM | 29 µM | – | –
16 | COc1cc(/C=C2\C(=O)OC\C2=C\c2ccc3c(c2)OCO3)cc(OC(=O)[C@@H](N)Cc2ccccc2)c1OC | > 40 µM | > 40 µM | > 40 µM | > 40 µM | – | – | – | – | –
17 | COc1ccc(/C=C\c2cc(OC)c(OC)c(OC)c2)cc1O | – | – | – | – | – | – | – | – | Dose-dependent effect
18 | COc1cc(/C=C2\C(=O)OC\C2=C\c2ccc3c(c2)OCO3)cc(O)c1OC | 34 µM | 29 µM | > 40 µM | 31.2 µM | – | – | – | – | –
19 | COc1cc(/C=C2\C(=O)OC\C2=C\c2ccc3c(c2)OCO3)cc(OC)c1OC(=O)CN(C)C | > 40 µM | > 40 µM | > 40 µM | > 40 µM | – | – | – | – | –
20 | Cc1cc(/C=C2\C(=O)OCC2Cc2ccc3c(c2)OCO3)ccc1F (stereo not given) | 6.47 µM | 5.51 µM | 8.81 µM | 5.72 µM | – | – | – | – | –
